Legend:
[1] = molecular target: Bifunctional dihydrofolate reductase-thymidylate synthase (Plasmodium falciparum (isolate K1 / Thailand), UniProt P13922); test: Inhibition of the wild-type dihydrofolate reductase (DHFR)
How it was run: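 Assay at 25 °C: 50 mM TES pH 7.0, 75 mM β-mercaptoethanol, 1 mg/mL BSA, 100 µM H2folate and 100 µM NADPH. NADPH oxidation followed at 340 nm. Ki derived from IC50 as Ki(1+[S]/Km), assuming competitive inhibition.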

[2] = Antiplasmodial activity IC50 against Plasmodium falciparum K1CB1 DHFR double-mutant ([…])

Sequence of Bifunctional dihydrofolate reductase-thymidylate synthase (P13922 whole entry): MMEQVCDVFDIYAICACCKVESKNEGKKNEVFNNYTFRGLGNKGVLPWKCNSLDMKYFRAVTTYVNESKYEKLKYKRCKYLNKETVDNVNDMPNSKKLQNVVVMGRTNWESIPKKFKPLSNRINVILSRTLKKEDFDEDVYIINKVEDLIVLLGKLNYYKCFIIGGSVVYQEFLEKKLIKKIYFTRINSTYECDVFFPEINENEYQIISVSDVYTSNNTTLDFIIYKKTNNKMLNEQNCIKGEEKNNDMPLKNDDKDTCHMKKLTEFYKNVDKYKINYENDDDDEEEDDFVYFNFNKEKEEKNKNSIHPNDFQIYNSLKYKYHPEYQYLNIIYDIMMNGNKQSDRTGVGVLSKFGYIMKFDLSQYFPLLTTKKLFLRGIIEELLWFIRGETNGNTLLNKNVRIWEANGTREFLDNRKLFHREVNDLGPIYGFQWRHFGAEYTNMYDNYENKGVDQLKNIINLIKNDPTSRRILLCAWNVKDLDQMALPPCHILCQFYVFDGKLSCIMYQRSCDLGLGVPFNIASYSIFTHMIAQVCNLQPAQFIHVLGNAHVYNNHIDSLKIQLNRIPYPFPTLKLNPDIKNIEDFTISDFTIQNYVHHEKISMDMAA

Compound	Ki [1] [µM]	IC50 [2] [µM]
CCc1nc(N)nc(N)c1-c1ccc(C(C)(C)C)cc1 [5-(4-tert-butylphenyl)-6-ethylpyrimidine-2,4-diamine]	0.0006	3.9
CCOc1c(Br)cc(-c2c(N)nc(N)nc2CC)cc1Br [5-(3,5-Dibromo-4-ethoxy-phenyl)-6-ethyl-pyrimidine-2,4-diamine]	0.007	17.4
Nc1nc(N)c(-c2cccc(Cl)c2)c(CCCc2ccccc2)n1	–	3
CCc1nc(N)nc(N)c1-c1ccc2c(c1)OCO2 [5-Benzo[1,3]dioxol-5-yl-6-ethyl-pyrimidine-2,4-diamine]	–	21.5
Cc1nc(N)nc(N)c1-c1ccccc1	0.0109	30.8
COc1cc(Cc2cnc(N)nc2N)ccc1OCCCc1ccccc1 [5-[3-Methoxy-4-(3-phenyl-propoxy)-benzyl]-pyrimidine-2,4-diamine]	0.0018	11.7
COC(=O)CCCc1nc(N)nc(N)c1-c1cccc(Cl)c1 [4-[2,6-Diamino-5-(3-chloro-phenyl)-pyrimidin-4-yl]-butyric acid methyl ester]	–	36.3
COc1ccc(CCCc2nc(N)nc(N)c2-c2cccc(Cl)c2)cc1 [5-(3-Chloro-phenyl)-6-[3-(4-methoxy-phenyl)-propyl]-pyrimidine-2,4-diamine]	–	2.7
COC(=O)CCCc1nc(N)nc(N)c1-c1ccccc1 [4-(2,6-Diamino-5-phenyl-pyrimidin-4-yl)-butyric acid methyl ester]	–	31.3
CCc1nc(N)nc(N)c1-c1ccc(OC)cc1	0.0009	> 25
CCc1nc(N)nc(N)c1-c1ccc(Cl)cc1Cl [5-(2,4-Dichloro-phenyl)-6-ethyl-pyrimidine-2,4-diamine]	0.0126	22.5
COc1cc(Cc2cnc(N)nc2N)cc(OC)c1OCc1ccccc1 [5-(4-Benzyloxy-3,5-dimethoxy-benzyl)-pyrimidine-2,4-diamine]	0.0042	30.1
Cc1nc(N)nc(N)c1-c1cccc(Cl)c1 [5-(3-chlorophenyl)-6-methylpyrimidine-2,4-diamine]	–	4.8
CCc1nc(N)nc(N)c1-c1ccc(OCc2ccc(Cl)cc2Cl)c(OC)c1 [5-[4-(2,4-Dichloro-benzyloxy)-3-methoxy-phenyl]-6-ethyl-pyrimidine-2,4-diamine]	0.001	> 50
Nc1nc(N)c(-c2cccc(Cl)c2)c(CCOCCCOc2ccccc2)n1 [5-(3-chlorophenyl)-6-[2-(3-phenoxypropoxy)ethyl]pyrimidine-2,4-diamine]	–	3.3
CCc1nc(N)nc(N)c1-c1ccccc1	–	3.3

Compound	Ki [1] [µM]	IC50 [2] [µM]
Nc1nc(N)c(-c2ccccc2)c(CCCc2ccccc2)n1	–	2.3
Nc1ncc(-c2cccc(Cl)c2)c(N)n1 [5-(3-Chloro-phenyl)-pyrimidine-2,4-diamine]	0.0063	8.8
CCCCCCc1nc(N)nc(N)c1-c1ccccc1 [6-hexyl-5-phenylpyrimidine-2,4-diamine]	–	1.3
CCc1nc(N)nc(N)c1-c1ccc(C)cc1 [6-ethyl-5-(4-methylphenyl)pyrimidine-2,4-diamine]	–	12.7
CCc1nc(N)nc(N)c1-c1cccc(Cl)c1 [5-(3-chlorophenyl)-6-ethylpyrimidine-2,4-diamine]	–	1.3
CCc1nc(N)nc(N)c1-c1ccc(-c2ccccc2)cc1 [5-Biphenyl-4-yl-6-ethyl-pyrimidine-2,4-diamine]	0.188	4.4
CCc1nc(N)nc(N)c1-c1ccc(Br)cc1 [5-(4-bromophenyl)-6-ethylpyrimidine-2,4-diamine]	0.0003	25
Cc1nc(N)nc(N)c1-c1ccc(Cl)cc1	0.002	60.1
Nc1ncc(Cc2ccc(OCCCOc3cc(Cl)c(Cl)cc3Cl)cc2)c(N)n1 [5-{4-[3-(2,4,5-Trichloro-phenoxy)-propoxy]-benzyl}-pyrimidine-2,4-diamine]	0.0009	3.5
COc1cc(Cc2cnc(N)nc2N)ccc1OCc1cc(OC)c(OC)c(OC)c1 [5-[3-Methoxy-4-(3,4,5-trimethoxy-benzyloxy)-benzyl]-pyrimidine-2,4-diamine]	0.0006	27.8
CCc1nc(N)nc(N)c1-c1ccc(Cl)c(Cl)c1	–	17.4
Nc1nc(N)c(-c2ccc(Cl)cc2)c(CCCc2ccccc2)n1 [5-(4-Chloro-phenyl)-6-(3-phenyl-propyl)-pyrimidine-2,4-diamine]	–	10.6
COC(=O)CCCc1nc(N)nc(N)c1-c1ccc(Cl)cc1	–	22.3
Nc1ncc(-c2ccccc2)c(N)n1 [5-Phenyl-pyrimidine-2,4-diamine]	–	19.4
Nc1ncc(-c2ccc(Cl)cc2)c(N)n1 [5-(4-chlorophenyl)pyrimidine-2,4-diamine]	0.0024	26.2
COc1cc(COc2cc(Cc3cnc(N)nc3N)ccc2OCc2ccccc2)cc(OC)c1OC [5-[4-Benzyloxy-3-(3,4,5-trimethoxy-benzyloxy)-benzyl]-pyrimidine-2,4-diamine]	0.0121	17.5

— BindingDB's records for doi:10.1021/jm010131q (National Center For Genetic Engineering and Biotechnology …, 2002)
